Source: ChEMBL document CHEMBL1129975, “Depsides and depsidones as inhibitors of HIV-1 integrase: discovery of novel inhibitors through 3D database searching” (J Med Chem, 1997)

Tests used:
[1] = target: T1, Human immunodeficiency virus type 1 integrase (Human immunodeficiency virus 1, UniProt Q7ZJM1); assay: Inhibitory concentration of compound against strand transfer of HIV-1 integrase in experiment 1&2
Summary of the method: (§1)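 Purified recombinant HIV-1 integrase (200 nM final) preincubated with inhibitor for 30 min at 30 °C. Buffer: 25 mM MOPS pH 7.2, 7.5 mM MnCl2, 50 mM NaCl, 10% DMSO, 10% glycerol, 0.1 mg/mL BSA. Then 20 nM 5′-32P-labelled 21-mer blunt-end U5 LTR duplex was added for 1 h. Products were resolved on a denaturing 20% polyacrylamide/urea gel. IC50 was read from a percent-inhibition versus concentration plot.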

[2] = target: T1, Human immunodeficiency virus type 1 integrase; assay: Inhibitory concentration of compound against strand transfer of HIV-1 integrase in experiment 2
[3] = target: T1, Human immunodeficiency virus type 1 integrase; assay: Inhibitory concentration of compound against 3'-processing of HIV-1 integrase in experiment 1&2; summary of the method: as §1
[4] = target: T1, Human immunodeficiency virus type 1 integrase; assay: Inhibitory concentration of compound against 3'-processing of HIV-1 integrase in experiment 2
[5] = target: T1, Human immunodeficiency virus type 1 integrase; assay: Inhibitory concentration of compound against strand transfer of HIV-1 integrase in experiment 1
[6] = target: T1, Human immunodeficiency virus type 1 integrase; assay: Inhibitory concentration of compound against 3'-processing of HIV-1 integrase in experiment 1
[7] = target: T1, Human immunodeficiency virus type 1 integrase; assay: Inhibitory concentration of compound against disintegration (reversal of strand transfer)of HIV-1 integrase
Summary of the method: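 Disintegration run under the integrase assay conditions (200 nM enzyme preincubated 30 min at 30 °C in MnCl2/MOPS buffer, then 1 h with substrate). Substrate was a Y-shaped branched oligonucleotide mimicking a strand transfer product, 32P-labelled at the 5′ end of its 15-mer. The core-truncated mutant IN50-212 was used as enzyme. The 30-mer product was resolved on a denaturing 20% gel. IC50 was taken from a percent-inhibition plot.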

[8] = target: T2, Human immunodeficiency virus type 2 integrase (Human immunodeficiency virus 2, UniProt P89582); assay: Inhibitory concentration of compound against 3'-processing of HIV-2 integrase
T2 sequence (P89582 whole entry): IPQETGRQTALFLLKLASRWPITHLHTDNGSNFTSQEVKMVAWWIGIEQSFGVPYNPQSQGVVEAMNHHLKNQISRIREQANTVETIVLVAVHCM

[9] = target: T2, Human immunodeficiency virus type 2 integrase
[10] = target: T2, Human immunodeficiency virus type 2 integrase; assay: Inhibitory concentration of compound against 3' processing of HIV-2 integrase
Summary of the method: (§2)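 Integrase (200 nM final) preincubated with inhibitor for 30 min at 30 °C in pH 7.2 MOPS/HEPES buffer with 7.5 mM MnCl2, 10% DMSO, BSA and 2-mercaptoethanol. Then 20 nM 5′-32P-labeled 21-mer U5 LTR duplex was added for 1 h. Quenched with formamide/EDTA dye and run on denaturing 20% PAGE. IC50 read from a plot of % inhibition against drug concentration.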

[11] = target: T2, Human immunodeficiency virus type 2 integrase; assay: Inhibitory concentration of compound against strand transfer of HIV- integrase; summary of the method: as §2
[12] = target: T2, Human immunodeficiency virus type 2 integrase; assay: Inhibitory concentration of compound against strand transfer of HIV-2 integrase; summary of the method: as §2

T1 sequence (Q7ZJM1 whole entry): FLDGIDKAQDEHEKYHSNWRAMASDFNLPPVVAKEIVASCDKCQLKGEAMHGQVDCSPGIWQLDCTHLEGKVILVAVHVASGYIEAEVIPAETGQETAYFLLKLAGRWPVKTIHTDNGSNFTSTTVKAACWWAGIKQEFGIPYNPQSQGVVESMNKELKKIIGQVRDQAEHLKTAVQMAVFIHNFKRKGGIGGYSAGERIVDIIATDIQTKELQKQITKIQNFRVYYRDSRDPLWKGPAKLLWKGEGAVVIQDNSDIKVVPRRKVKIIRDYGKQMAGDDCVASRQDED

With Cc1cc(O)c(C=O)c2c1C(=O)Oc1c(COC(=O)/C=C/C(=O)O)c(O)c(C(=O)O)c(C)c1O2 [FUMARPROTOCETRARIC ACID] the IC50 [1] was 4.6 µM, the IC50 [2] was 7.3 µM and the IC50 [3] was 4.9 µM.

In the case of CCCCCc1cc(O)cc2c1Oc1cc(O)cc(C(=O)CCCC)c1C(=O)O2, the IC50 [4] is reported as 42.2 µM, the IC50 [5] is reported as 39.2 µM and the IC50 [6] is reported as 59.9 µM. The IC50 [2] was 28.1 µM.

With O=C(/C=C/c1ccc(O)c(O)c1)O[C@@H]1C[C@](O)(C(=O)O)C[C@@H](O)[C@H]1O (single isomer, unassigned) [CHLOROGENIC ACID] the IC50 [4] was 58.2 µM, the IC50 [5] was 45.8 µM and the IC50 [6] was 87.8 µM. The IC50 [2] was 31.3 µM.

Work on O=C1OC2C(O)COC2(O)C1(O)Cc1cc(O)c(O)c(Br)c1Br (stereo not given) yielded an IC50 [4] of 28.7 µM, an IC50 [5] of 50.2 µM and an IC50 [6] of 64.7 µM. For the same compound, the IC50 [2] was 24.3 µM.

O=[N+]([O-])c1cccc(/C=N/CCN2CCN(CC/N=C/c3cccc([N+](=O)[O-])c3O)C2c2cccc([N+](=O)[O-])c2O)c1O gave an IC50 [4] of 60.8 µM, an IC50 [5] of 36.7 µM and an IC50 [6] of 52.7 µM. For the same compound, the IC50 [2] was 49.5 µM.

Work on CC(=O)C1=C(NNC(=O)c2ccccn2)[C@@]2(C)C(=CC1=O)Oc1c(C(C)=O)c(O)c(C)c(O)c12 yielded an IC50 [4] of 60.8 µM, an IC50 [7] of 39 µM and an IC50 [5] of 48.5 µM. It also gave an IC50 [6] of 73 µM and an IC50 [2] of 55 µM.

With O=C1C(O)=C(c2ccccc2)C12CSC1(CS2)C(=O)C(O)=C1c1ccccc1 (stereo not given) the IC50 [4] was 60 µM, the IC50 [5] was 172 µM and the IC50 [6] was 132 µM. The IC50 [2] was 54.8 µM.

COC(=O)c1c(C)c2c(c(C)c1O)OC(=O)c1c(C)cc(O)c(C=O)c1O2 was tested, and the IC50 [1] was 4.4 µM, the IC50 [7] was 26 µM and the IC50 [3] was 5.4 µM.

Cc1cc(O)c(C=O)c2c1C(=O)Oc1c(CO)c(O)c3c(c1O2)C(O)OC3=O (stereo not given) [SLAZINIC ACID] was tested, and the IC50 [4] was 16 µM, the IC50 [5] was 12.6 µM and the IC50 [6] was 19 µM. The IC50 [2] was 6.2 µM.

Compound COc1cc(C)c2c(c1C=O)Oc1c(c(C)c(O)c3c1C(O)OC3=O)OC2=O (stereo not given) [STICTIC ACID] has an IC50 [4] of 2.9 µM, an IC50 [7] of 11.7 µM and an IC50 [5] of 2.6 µM. It also gave an IC50 [6] of 4.4 µM and an IC50 [2] of 1.9 µM.

With O=C(O)c1cnc2c(ccc3ncc(C(=O)O)c(O)c32)c1O the IC50 [4] was 6.1 µM, the IC50 [5] was 9.8 µM and the IC50 [6] was 7.6 µM. For the same compound, the IC50 [2] was 6.1 µM.

Compound CCCCCC(=O)Cc1cc(O)cc2c1C(=O)Oc1cc(O)c(C(=O)O)c(CCCCC)c1O2 [PHYSODIC ACID] has an IC50 [1] of 30.9 µM, an IC50 [7] of 32.5 µM and an IC50 [3] of 38.5 µM.

In the case of Cc1c2cc(O)c(=O)cc-2oc2cc(O)c(O)cc12, the IC50 [4] is reported as 1.5 µM, the IC50 [5] is reported as 1.1 µM and the IC50 [8] is reported as 2300 nM. It also gave an IC50 [6] of 1.1 µM, an IC50 [9] of 1500 nM and an IC50 [2] of 0.9 µM.

Cc1cc(O)c(C=O)c2c1C(=O)Oc1c(C)c(O)c(C(=O)O)c(C)c1O2 was tested, and the IC50 [1] was 6.5 µM, the IC50 [7] was 33.5 µM and the IC50 [3] was 4.6 µM.

O=C(Nc1ccc(C(=O)O)c(O)c1)c1ccc(C(=O)Nc2ccc(O)c(C(=O)O)c2)cc1 showed an IC50 [4] of 25.2 µM, an IC50 [5] of 16.3 µM and an IC50 [6] of 23.6 µM. It also gave an IC50 [2] of 20 µM.

C[C@@](O)(/C=C/[C@H]1CC=CC(=O)O1)[C@@H](C[C@@H](O)C=CC=C/C=C/CO)OP(=O)(O)O [FOSTRIECIN] showed an IC50 [4] of 118 µM, an IC50 [5] of 12.8 µM and an IC50 [6] of 41.3 µM. For the same compound, the IC50 [2] was 52.7 µM.

CCOC(=O)c1cnc(NCCCNc2ncc(C(=O)OCC)c(=O)[nH]2)[nH]c1=O was tested, and the IC50 [4] was 11.6 µM, the IC50 [5] was 16.7 µM and the IC50 [6] was 12.8 µM. It also gave an IC50 [2] of 7.9 µM.

Work on COC(=O)c1c(C)cc(OC(=O)c2c(C)cc(O)c(C=O)c2O)c(C)c1O [ATRANORIN] yielded an IC50 [4] of 62.4 µM, an IC50 [7] of 128 µM and an IC50 [5] of 36 µM. The IC50 [6] was 61 µM and the IC50 [2] was 44 µM.

In the case of Cc1ncc(COP(=O)(O)O)c(C2NC(C(=O)O)CS2)c1O (stereo not given), the IC50 [4] is reported as 75.1 µM, the IC50 [5] is reported as 93.4 µM and the IC50 [6] is reported as 91.7 µM. For the same compound, the IC50 [2] was 31.7 µM.

With O=C(O)c1ccc(C(=O)O)c2c(C(=O)O)ccc(C(=O)O)c12 the IC50 [4] was 174 µM, the IC50 [5] was 176 µM and the IC50 [6] was 122 µM. The IC50 [2] was 182 µM.

For CC(=O)C1=C(O)C=C2Oc3c(C(C)=O)c(O)c(C)c(O)c3[C@@]2(C)C1=O [(+)-USNIC ACID], the IC50 [1] was 124 µM, the IC50 [7] was 133 µM and the IC50 [3] was 126 µM.

Cc1cc(Cc2cc(C)c(O)c(C(=O)O)c2)cc(C(=O)O)c1O gave an IC50 [1] of 68.5 µM and an IC50 [3] of 61.8 µM.

In the case of O=C(c1ccc(O)cc1O)C1C(c2ccc(O)cc2)OC(c2ccc(O)cc2)C1C(=O)c1ccc(O)cc1O (stereo not given), the IC50 [4] is reported as 169 µM, the IC50 [5] is reported as 143 µM and the IC50 [6] is reported as 165 µM. For the same compound, the IC50 [2] was 129 µM.

O=C(NO)c1cc(O)c(O)c(O)c1 gave an IC50 [4] of 3.2 µM, an IC50 [5] of 0.5 µM and an IC50 [10] of 1600 nM. It also gave an IC50 [6] of 1.1 µM, an IC50 [11] of 1600 nM and an IC50 [2] of 1.6 µM.

Work on O=C(/C=C/c1ccc(O)c(O)c1)O[C@H]1[C@H](O)C[C@](O)(C(=O)O)C[C@H]1OC(=O)/C=C/c1ccc(O)c(O)c1 yielded an IC50 [4] of 0.7 µM, an IC50 [5] of 0.6 µM and an IC50 [12] of 500 nM. It also gave an IC50 [8] of 500 nM, an IC50 [6] of 1.3 µM and an IC50 [2] of 0.7 µM.

Nc1cc(C(=O)O)c(-c2cc(O)c(N)cc2C(=O)O)cc1O gave an IC50 [5] of 234 µM and an IC50 [6] of 212 µM.

With O=C(O)c1ccccc1C(c1cc(Br)c(O)c(Br)c1)c1ccc(Br)c(O)c1Br (stereo not given) the IC50 [4] was 25.6 µM, the IC50 [5] was 38.8 µM and the IC50 [6] was 43.7 µM. The IC50 [2] was 27.2 µM.

CCCCCc1cc2cc(O)cc(Oc3c(O)cc(O)c(C(=O)O)c3CCCCC)c2c(=O)o1 was tested, and the IC50 [7] was 35 µM, the IC50 [5] was 45.7 µM and the IC50 [6] was 52.2 µM.

In the case of CCN(CC)c1ccc(Cc2ccc(N(C)C)c(Cl)c2)cc1, the IC50 [4] is reported as 78.6 µM, the IC50 [5] is reported as 45.8 µM and the IC50 [6] is reported as 61.8 µM. It also gave an IC50 [2] of 38.6 µM.

In the case of Cc1cc(C(O)(c2cc(C)c(O)c(C(=O)O)c2)c2cc(C)c(O)c(C(=O)O)c2)cc(C(=O)O)c1O, the IC50 [4] is reported as 32.8 µM, the IC50 [5] is reported as 21.8 µM and the IC50 [6] is reported as 35.8 µM. The IC50 [2] was 23 µM.

For COc1cc(C(=O)O)c2c(c1C)OC(=O)c1c(C)cc(O)c(C=O)c1O2 [PSOROMIC ACID], the IC50 [4] was 15.1 µM, the IC50 [5] was 5.3 µM and the IC50 [6] was 17 µM. It also gave an IC50 [2] of 12.3 µM.

For O=C(NC(Cc1ccc(O)c(O)c1)C(=O)OCc1ccccc1)c1ccc([N+](=O)[O-])cc1 (stereo not given), the IC50 [4] was 253 µM, the IC50 [5] was 55.4 µM and the IC50 [6] was 163 µM. It also gave an IC50 [2] of 76.6 µM.

Compound O=C(O)c1cc(/N=N\c2ccccc2C(=O)O)ccc1O has an IC50 [4] of 211 µM, an IC50 [5] of 116 µM and an IC50 [6] of 116 µM. It also gave an IC50 [2] of 224 µM.

COc1cc(C)c2c(c1C)OC(=O)c1c(C)c(Cl)c(O)c(C=O)c1O2 showed an IC50 [4] of 2.7 µM, an IC50 [7] of 12.8 µM and an IC50 [5] of 1.6 µM. It also gave an IC50 [6] of 2.2 µM and an IC50 [2] of 2.7 µM.

Cc1cc(C(c2cc(C)c(O)c(C(=O)O)c2)c2cc(C)c(O)c(C(=O)O)c2)cc(C(=O)O)c1O showed an IC50 [4] of less than 23.4 µM, an IC50 [5] of 16.7 µM and an IC50 [6] of 20.4 µM. The IC50 [2] was less than 23.4 µM.
